Experimental findings from the array DNA melting data of Ke et al. (doi:10.1101/2024.01.08.574731) are described below.

The nature of data set [1]: melting temperature; fluorescence melt of hairpins on a sequencing array, two-state fit, raised by 9.35 °C to match UV melts. To be noted: sodium 0.088 M. Put shortly:
(§1)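 Folding enthalpy and melting temperature come from bootstrapped two-state fits to Cy3 fluorescence of library hairpins carrying annealed Cy3 and quencher oligos on a sequenced MiSeq flow cell. Imaging was done in 50 mM Na-HEPES pH 8.0, 25 mM NaCl, stepping by 2.5 °C up to 60 °C, and signals were normalised to pre-quench Cy3 and to control constructs. Results of four replicates were combined by inverse variance, and fitted temperatures were raised by 9.35 °C to match UV melts.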

A short description of data set [2]: folding enthalpy; higher = less favourable; fluorescence melt of hairpins on a sequencing array, two-state fit. As to conditions: sodium 0.088 M. Put shortly:
as §1

In the case of GATCGAGGATTCGATC ((((((....)))))), the Tm in data set [1] came out at 57.9 °C. Further, in data set [2], the folding enthalpy is -36.8 kcal/mol.
The like results for GATCGAGTAATCGATC ((((((....)))))) were, in that order, 57.4 °C and -39 kcal/mol.
For GATCGAGTCTTCGATC ((((((....)))))), in that order: 58.4 °C and -37.6 kcal/mol.
For GATCGATAATCGATC ((((((...)))))), in that order: 49.5 °C and -37.7 kcal/mol.
Consider GATCGATAGGTCGATC ((((((....)))))), for which, in data set [1], the Tm worked out at 53 °C. Besides, the folding enthalpy in data set [2] is -42.2 kcal/mol.
For GATCGATATATCGATC ((((((....)))))), in that order: 56 °C and -41 kcal/mol.
The like results for GATCGATCAATCGATC ((((((....)))))) were, in that order, 53.8 °C and -40.9 kcal/mol.
For GATCGATCATTCGATC ((((((....)))))), in that order: 53.7 °C and -39.5 kcal/mol.
Regarding GATCGATCCTCGATC ((((((...)))))), the Tm in data set [1] is 52.1 °C. In addition, in data set [2], the folding enthalpy is -40.4 kcal/mol.
For GATCGATCTTCGATC ((((((...)))))), in that order: 52.5 °C and -33.6 kcal/mol.
Regarding GATCGATGATTCGATC ((((((....)))))), the Tm in data set [1] was 53.2 °C. Besides, the folding enthalpy in data set [2] was -36.4 kcal/mol.
In the case of GATCGATGCGTCGATC ((((((....)))))), the Tm in data set [1] was 57 °C. In addition, the folding enthalpy in data set [2] is -43.7 kcal/mol.
For GATCGATGGGTCGATC ((((((....)))))), in that order: 57.5 °C and -39.7 kcal/mol.
For GATCGATGGTCGATC ((((((...)))))), in that order: 50.6 °C and -29.4 kcal/mol.
The like results for GATCGATGGTTCGATC ((((((....)))))) were, in that order, 51.2 °C and -43 kcal/mol.
As to GATCGATGTATCGATC ((((((....)))))), the Tm in data set [1] turned out to be 58.4 °C. Also, the folding enthalpy in data set [2] was -40.9 kcal/mol.
For GATCGATTATTCGATC ((((((....)))))), in that order: 54.2 °C and -42.7 kcal/mol.
The like results for GATCGATTCATCGATC ((((((....)))))) were, in that order, 59.3 °C and -39.9 kcal/mol.
The like results for GATCGATTGATCGATC ((((((....)))))) were, in that order, 54.8 °C and -45.5 kcal/mol.
On to GATCGCAAACGCGATC ((((((....)))))), for which the Tm in data set [1] is 64.8 °C. In data set [2], the folding enthalpy is -42.1 kcal/mol.
For GATCGCAATGGCGATC ((((((....)))))), in that order: 67.4 °C and -35.6 kcal/mol.
The like results for GATCGCACGGCGATC ((((((...)))))) were, in that order, 69.3 °C and -33 kcal/mol.
For GATCGCACTGGCGATC ((((((....)))))), in data set [1], the Tm was determined as 68.2 °C. The folding enthalpy in data set [2] was -34 kcal/mol.
The like results for GATCGCAGACGCGATC ((((((....)))))) were, in that order, 67.8 °C and -30.9 kcal/mol.
With GATCGCAGGAGCGATC ((((((....)))))), the Tm in data set [1] stood at 68.3 °C. Also, the folding enthalpy in data set [2] is -26.6 kcal/mol.
For GATCGCATATGCGATC ((((((....)))))), in that order: 68.8 °C and -33.8 kcal/mol.
For GATCGCATCCGCGATC ((((((....)))))), in that order: 68.7 °C and -33.4 kcal/mol.
The like results for GATCGCCACTGCGATC ((((((....)))))) were, in that order, 65.3 °C and -42.9 kcal/mol.
Regarding GATCGCCCAGCGATC ((((((...)))))), in data set [1], the Tm came to 67.4 °C. Moreover, the folding enthalpy in data set [2] is -32.1 kcal/mol.
The like results for GATCGCCCGCGCGATC ((((((....)))))) were, in that order, 66.3 °C and -30.6 kcal/mol.
For GATCGCCCTCGCGATC ((((((....)))))), in that order: 67.5 °C and -27.9 kcal/mol.
For GATCGCCGAAAGGCATC (((.(((....)))))), in that order: 37.6 °C and -9.53 kcal/mol.
As to GATCGCCGACGCGATC ((((((....)))))), the Tm in data set [1] amounted to 66.5 °C. Moreover, the folding enthalpy in data set [2] is -35.7 kcal/mol.
The like results for GATCGCCTAAGCGATC ((((((....)))))) were, in that order, 68 °C and -40.8 kcal/mol.
The like results for GATCGCCTCCGCGATC ((((((....)))))) were, in that order, 63.9 °C and -44.6 kcal/mol.
Consider GATCGCCTGAGCGATC ((((((....)))))), for which the Tm in data set [1] worked out at 68.7 °C. The folding enthalpy in data set [2] is -29.1 kcal/mol.
As for GATCGCGAAAGCGCGATC ((((((....)))..))), the Tm in data set [1] came out at 64.1 °C. The folding enthalpy in data set [2] was -30.8 kcal/mol.
For GATCGCGAAAGCGGATC ((((((....))).))), the Tm in data set [1] was determined as 57 °C. Moreover, in data set [2], the folding enthalpy was -16.4 kcal/mol.
The like results for GATCGCGAAAGCGTGATC ((((((....)))..))) were, in that order, 42.8 °C and -14.3 kcal/mol.
GATCGCGCCGGCGATC ((((((....)))))): the Tm in data set [1] came to 68.2 °C. The folding enthalpy in data set [2] was -25.3 kcal/mol.
Take GATCGCGTGGGCGATC ((((((....)))))): in data set [1], the Tm came to 68.2 °C. Further, in data set [2], the folding enthalpy is -30.8 kcal/mol.
For GATCGCTAAGCGATC ((((((...)))))), in that order: 67.9 °C and -33.5 kcal/mol.
For GATCGCTACGGCGATC ((((((....)))))), in that order: 67.8 °C and -40.5 kcal/mol.
For GATCGCTAGCGCGATC ((((((....)))))), in that order: 66.5 °C and -34 kcal/mol.
GATCGCTATCGCGATC ((((((....)))))): the Tm in data set [1] was found to be 67.1 °C. Moreover, the folding enthalpy in data set [2] is -36.9 kcal/mol.
For GATCGCTCATGCGATC ((((((....)))))), in that order: 67.8 °C and -40.2 kcal/mol.
For GATCGCTCTGGCGATC ((((((....)))))), in that order: 69.1 °C and -37.7 kcal/mol.
For GATCGCTGAGCGATC ((((((...)))))), in that order: 69 °C and -31 kcal/mol.
For the sequence GATCGCTTAGGCGATC ((((((....)))))), the Tm in data set [1] was determined as 68.6 °C. Moreover, in data set [2], the folding enthalpy is -32.1 kcal/mol.
The like results for GATCGGAAGCCGATC ((((((...)))))) were, in that order, 55 °C and -34.7 kcal/mol.
GATCGGAATACCGATC ((((((....)))))): in data set [1], the Tm was 56.6 °C. For the same sequence, the folding enthalpy in data set [2] is -33.1 kcal/mol.
For GATCGGAATCCGATC ((((((...)))))), in that order: 53.5 °C and -34.8 kcal/mol.
For GATCGGAATGCCGATC ((((((....)))))), in that order: 54.9 °C and -33.7 kcal/mol.
As for GATCGGACCCCGATC ((((((...)))))), the Tm in data set [1] was determined as 54.1 °C. Also, the folding enthalpy in data set [2] was -39.4 kcal/mol.
The like results for GATCGGAGACCCGATC ((((((....)))))) were, in that order, 53 °C and -36.6 kcal/mol.
Turning to GATCGGAGAGCCGATC ((((((....)))))), the Tm in data set [1] was determined as 54.8 °C. For the same sequence, the folding enthalpy in data set [2] is -30.3 kcal/mol.
In the case of GATCGGAGCCCCGATC ((((((....)))))), the Tm in data set [1] is 54.7 °C. The folding enthalpy in data set [2] is -32.6 kcal/mol.
For GATCGGAGCGCCGATC ((((((....)))))), in that order: 55 °C and -31.4 kcal/mol.
As for GATCGGAGTACCGATC ((((((....)))))), in data set [1], the Tm came to 57.5 °C. Also, in data set [2], the folding enthalpy was -37.9 kcal/mol.
The like results for GATCGGATACCGATC ((((((...)))))) were, in that order, 56.6 °C and -36.4 kcal/mol.
For GATCGGATGCCGATC ((((((...)))))), in that order: 63 °C and -19 kcal/mol.
For GATCGGATGGCCGATC ((((((....)))))), in that order: 56.1 °C and -29.9 kcal/mol.
Consider GATCGGATTGCCGATC ((((((....)))))), for which, in data set [1], the Tm came to 55 °C. Besides, in data set [2], the folding enthalpy is -28.7 kcal/mol.
The like results for GATCGGCAGGCCGATC ((((((....)))))) were, in that order, 66.8 °C and -34.9 kcal/mol.
For GATCGGCCAACCGATC ((((((....)))))), in that order: 55.8 °C and -38.4 kcal/mol.
For GATCGGCCACCGATC ((((((...)))))), in that order: 55.1 °C and -31.7 kcal/mol.
For GATCGGCCAGCCGATC ((((((....)))))), the Tm in data set [1] stood at 65.9 °C. In addition, the folding enthalpy in data set [2] was -36.8 kcal/mol.
With GATCGGCCCGCCGATC ((((((....)))))), the Tm in data set [1] worked out at 68.3 °C. The folding enthalpy in data set [2] was -43.9 kcal/mol.
For GATCGGCCTACCGATC ((((((....)))))), in that order: 57.9 °C and -36.5 kcal/mol.
As to GATCGGCGAAAGCCTATC (((.(((....))).))), the Tm in data set [1] amounted to 39.9 °C. In addition, the folding enthalpy in data set [2] is -19.2 kcal/mol.
For GATCGGCGTTCCGATC ((((((....)))))), in that order: 56.3 °C and -39.3 kcal/mol.
The like results for GATCGGCTATCCGATC ((((((....)))))) were, in that order, 55.8 °C and -38.4 kcal/mol.
For GATCGGCTCTCCGATC ((((((....)))))), in that order: 55.4 °C and -47.3 kcal/mol.
As for GATCGGCTTCCCGATC ((((((....)))))), the Tm in data set [1] turned out to be 56.4 °C. Further, the folding enthalpy in data set [2] was -35.5 kcal/mol.
For GATCGGGACACCGATC ((((((....)))))), in that order: 66 °C and -38.4 kcal/mol.
For GATCGGGAGCCGATC ((((((...)))))), in that order: 53.7 °C and -22 kcal/mol.
